Where only a bound is given, the exact number is not on record here.

One may read the IC50 as the concentration needed to halve the response being measured.

One experiment deals with T1, TRβ-SRC2-2 interaction (hTRβ LBD, SRC2-2 Texas Red peptide) (Homo sapiens, UniProt P10828).
T1 sequence (P10828 209-461): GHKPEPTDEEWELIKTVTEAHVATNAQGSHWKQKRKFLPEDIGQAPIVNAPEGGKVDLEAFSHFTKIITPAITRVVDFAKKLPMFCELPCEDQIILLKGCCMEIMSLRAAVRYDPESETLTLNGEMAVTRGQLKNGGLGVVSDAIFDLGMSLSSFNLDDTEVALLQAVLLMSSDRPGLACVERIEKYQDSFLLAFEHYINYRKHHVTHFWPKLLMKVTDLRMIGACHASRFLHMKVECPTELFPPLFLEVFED
Assay: not given
Particulars: confirmation, independent samples, Texas Red fluoroprobe. The class given is binding. The method in brief: (§1)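 Talon-purified TRβ (eluted with T3), 0.6 uM, with 20 nM SRC2-2 peptide carrying an N-terminal Texas Red or fluorescein label, in pH 7.4 Tris buffer with 1 µM T3 and 4% DMSO. Test compound was given as 10 three-fold dilutions, top 130 µM, then incubated 3 h at ambient temperature. Polarization was read at 555/632 nm (Texas Red) or 480/535 nm (fluorescein). mP was normalized to DMSO wells with and without TRβ, and concentration-response curves were fitted.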
`CN1CC[C@@]2(C)c3cc(O)ccc3N(C)[C@H]2O1` [geneseroline] had a concentration for half-maximal inhibition (IC50) above 30 µM.

A further experiment concerns the target T2, TRβ-SRC2-2 interaction (hTRβ LBD, SRC2-2 fluorescein peptide) (Homo sapiens, UniProt P10828).
T2 sequence (P10828 209-461): T1 sequence (P10828 209-461)
Assay: not given
It is filed as binding. The note with it: confirmation, independent samples, fluorescein fluoroprobe. The method in brief: as §1
As to `CN1CC[C@@]2(C)c3cc(O)ccc3N(C)[C@H]2O1` [geneseroline], the half-inhibitory concentration (IC50) was above 30 µM.

For the next experiment, the target named is T1, TRβ-SRC2-2 interaction (hTRβ LBD, SRC2-2 Texas Red peptide). Briefly: TRβ-SRC2-2 fluorescence polarization qHTS. Particulars: six concentrations up to 92 μM; FP inhibition. The class given is binding. A general note: In fluorescence polarisation assays a small probe gives low polarisation when free and higher when bound to something large.
Turning to `CS(=O)(=O)c1ccc(C(=O)OCC(=O)NC2CCS(=O)(=O)C2)cc1[N+](=O)[O-]` (stereo not shown) [MLS000336487-01], the “activity in the qHTS (active/inactive)” value was “inactive”.

As to `CS(=O)(=O)c1ccc(C(=O)OCC(=O)NC23CC4CC(CC(C4)C2)C3)cc1[N+](=O)[O-]` [MLS000389544-01], the “activity in the qHTS (active/inactive)” value is “active”.

For the compound `CC(=O)c1cccc(NC(=O)COC(=O)c2ccc(S(C)(=O)=O)c([N+](=O)[O-])c2)c1` [MLS000517219-01], the “activity in the qHTS (active/inactive)” value was “inactive”.

Turning to `COc1cc(C(=O)OCC(=O)NC(=O)C2CCCCC2)ccc1OC(F)F` [MLS000517502-01], the “activity in the qHTS (active/inactive)” value is recorded as “loss of the activity”.

Consider `CS(=O)(=O)c1ccc(C(=O)OCC(=O)NC(=O)C2CCCCC2)cc1[N+](=O)[O-]` [MLS000517530-01], for which the “activity in the qHTS (active/inactive)” value is recorded as “active”.

For the compound `O=C(COC(=O)c1ccncc1)NC(=O)C1CCCCC1` [MLS000565662-01], the “activity in the qHTS (active/inactive)” value is listed as “loss of the activity”.

Consider `O=C(COC(=O)c1ccc(Cl)cc1O)NC(=O)C1CCCCC1` [MLS000776485-01], for which the “activity in the qHTS (active/inactive)” value is on record as “loss of the activity”.

Consider `CS(=O)(=O)c1ccc(C(=O)OCc2nnc(-c3ccc(Cl)cc3)o2)cc1[N+](=O)[O-]` [MLS001003284-01], for which the “activity in the qHTS (active/inactive)” value was “inactive”.

With `CC(CCc1ccccc1)NC(=O)COC(=O)c1ccc(S(C)(=O)=O)c([N+](=O)[O-])c1` (stereo not shown) [MLS001003365-01], the “activity in the qHTS (active/inactive)” value is given as “active”.

Regarding `CS(=O)(=O)c1ccc(C(=O)OCc2nnc(-c3ccccc3)o2)cc1[N+](=O)[O-]` [MLS001010708-01], the “activity in the qHTS (active/inactive)” value was “inactive”.

As for `Cc1ccccc1NC(=O)COC(=O)c1ccc(S(C)(=O)=O)c([N+](=O)[O-])c1` [MLS001017631-01], the “activity in the qHTS (active/inactive)” value is “inactive”.

The record behind these values is publication PMC3162318 (Journal of biomolecular screening, 2011).
